Assay results reported in ChEMBL document CHEMBL1681705, “Optimisation of ITK inhibitors through successive iterative design cycles” (Bioorg Med Chem Lett, 2011).

How the values were obtained:
[1] = molecular target: Vascular endothelial growth factor receptor 2 (Homo sapiens) (UniProt P35968); assay: Inhibition of KDR at 0.1 uM; values are per cent of control
[2] = molecular target: Proto-oncogene tyrosine-protein kinase Src (Homo sapiens) (UniProt P12931); assay: Inhibition of c-SRC at 0.1 uM; values are per cent of control
Proto-oncogene tyrosine-protein kinase Src (Homo sapiens), sequence (P12931 2-536 limits assumed): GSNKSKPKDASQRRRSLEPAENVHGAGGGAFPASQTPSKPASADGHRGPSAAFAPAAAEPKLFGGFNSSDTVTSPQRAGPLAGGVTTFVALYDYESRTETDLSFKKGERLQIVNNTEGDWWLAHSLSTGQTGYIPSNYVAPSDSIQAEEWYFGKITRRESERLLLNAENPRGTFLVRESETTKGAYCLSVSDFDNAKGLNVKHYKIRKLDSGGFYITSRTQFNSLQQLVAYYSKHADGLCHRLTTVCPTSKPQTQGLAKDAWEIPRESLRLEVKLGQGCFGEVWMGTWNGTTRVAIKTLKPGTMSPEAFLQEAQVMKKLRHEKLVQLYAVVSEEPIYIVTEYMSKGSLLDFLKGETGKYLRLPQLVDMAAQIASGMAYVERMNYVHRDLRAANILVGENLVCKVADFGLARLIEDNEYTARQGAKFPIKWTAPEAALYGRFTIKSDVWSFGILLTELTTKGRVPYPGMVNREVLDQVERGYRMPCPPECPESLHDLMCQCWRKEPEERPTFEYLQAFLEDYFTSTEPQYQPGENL

[3] = molecular target: High affinity nerve growth factor receptor (Homo sapiens) (UniProt P04629); assay: Inhibition of TrkA at 0.1 uM; values are per cent of control
High affinity nerve growth factor receptor (Homo sapiens), sequence (P04629 33-796 limits assumed): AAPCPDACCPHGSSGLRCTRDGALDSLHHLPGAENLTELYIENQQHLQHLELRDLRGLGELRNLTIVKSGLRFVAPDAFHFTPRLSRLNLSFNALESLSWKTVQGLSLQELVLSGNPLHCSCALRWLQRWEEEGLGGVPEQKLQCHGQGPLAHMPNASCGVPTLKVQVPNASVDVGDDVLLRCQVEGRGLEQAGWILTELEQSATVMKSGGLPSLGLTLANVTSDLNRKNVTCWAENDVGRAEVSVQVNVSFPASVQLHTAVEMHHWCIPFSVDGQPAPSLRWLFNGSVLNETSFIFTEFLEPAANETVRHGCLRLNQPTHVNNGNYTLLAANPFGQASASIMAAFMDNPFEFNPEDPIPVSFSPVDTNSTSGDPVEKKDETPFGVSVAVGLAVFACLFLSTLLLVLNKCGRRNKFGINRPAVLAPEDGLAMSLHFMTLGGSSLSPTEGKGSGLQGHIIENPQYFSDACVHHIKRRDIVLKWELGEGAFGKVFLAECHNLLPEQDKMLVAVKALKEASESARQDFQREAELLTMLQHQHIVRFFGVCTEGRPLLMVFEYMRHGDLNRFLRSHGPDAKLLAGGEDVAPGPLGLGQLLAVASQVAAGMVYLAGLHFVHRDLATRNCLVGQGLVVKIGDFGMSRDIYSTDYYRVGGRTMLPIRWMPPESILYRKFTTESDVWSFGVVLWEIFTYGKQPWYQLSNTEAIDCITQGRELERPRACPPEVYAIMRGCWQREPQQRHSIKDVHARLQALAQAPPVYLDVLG

[4] = molecular target: Hepatocyte growth factor receptor (Homo sapiens) (UniProt P08581); assay: Inhibition of Met at 1 uM
In short: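 Single-point screen within a 108-kinase selectivity panel. Each kinase was tested with inhibitor at 0.1 and 1.0 micromolar, and activity was recorded as percent inhibition.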

[5] = molecular target: Tyrosine-protein kinase Lck (Homo sapiens) (UniProt P06239); assay: Inhibition of Lck at 0.1 uM; values are per cent of control
Tyrosine-protein kinase Lck (Homo sapiens), sequence (P06239 2-509 limits assumed): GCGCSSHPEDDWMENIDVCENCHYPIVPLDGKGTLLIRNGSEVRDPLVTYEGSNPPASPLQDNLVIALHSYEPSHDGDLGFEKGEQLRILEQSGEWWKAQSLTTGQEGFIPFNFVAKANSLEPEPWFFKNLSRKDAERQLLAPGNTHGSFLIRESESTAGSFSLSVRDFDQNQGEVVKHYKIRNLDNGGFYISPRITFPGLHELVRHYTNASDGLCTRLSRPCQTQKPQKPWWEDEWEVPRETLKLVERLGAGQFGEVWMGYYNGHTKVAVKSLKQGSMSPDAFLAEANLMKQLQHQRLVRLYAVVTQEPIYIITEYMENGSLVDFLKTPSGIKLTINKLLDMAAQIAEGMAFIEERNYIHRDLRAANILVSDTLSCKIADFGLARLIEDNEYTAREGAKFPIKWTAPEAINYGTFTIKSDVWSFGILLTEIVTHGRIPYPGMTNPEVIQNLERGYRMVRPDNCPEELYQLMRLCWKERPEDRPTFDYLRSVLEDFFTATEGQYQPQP

[6] = molecular target: T1, Dual specificity mitogen-activated protein kinase kinase 7 (Homo sapiens) (UniProt O14733); assay: Inhibition of MKK7beta at 0.1 uM; values are per cent of control
T1 sequence (whole entry): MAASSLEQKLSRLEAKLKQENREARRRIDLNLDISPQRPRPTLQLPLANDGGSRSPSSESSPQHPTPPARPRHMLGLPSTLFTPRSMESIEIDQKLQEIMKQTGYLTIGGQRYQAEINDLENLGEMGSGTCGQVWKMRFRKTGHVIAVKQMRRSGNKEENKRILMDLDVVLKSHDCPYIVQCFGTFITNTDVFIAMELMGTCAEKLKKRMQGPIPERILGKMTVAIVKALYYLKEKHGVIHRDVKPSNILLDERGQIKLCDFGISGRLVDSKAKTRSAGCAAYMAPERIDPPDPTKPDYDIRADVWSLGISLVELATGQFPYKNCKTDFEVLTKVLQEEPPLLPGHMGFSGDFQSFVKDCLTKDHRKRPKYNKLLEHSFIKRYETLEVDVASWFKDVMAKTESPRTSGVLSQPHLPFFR

[7] = molecular target: Serine/threonine-protein kinase pim-1 (Homo sapiens) (UniProt P11309); assay: Inhibition of Pim-1 at 0.1 uM; values are per cent of control
[8] = molecular target: Tyrosine-protein kinase SYK (Homo sapiens) (UniProt P43405); assay: Inhibition of Syk at 0.1 uM; values are per cent of control
[9] = molecular target: Platelet-derived growth factor receptor beta (Homo sapiens) (UniProt P09619); assay: Inhibition of PDGFRbeta at 0.1 uM; values are per cent of control
Platelet-derived growth factor receptor beta (Homo sapiens), sequence (P09619 whole entry): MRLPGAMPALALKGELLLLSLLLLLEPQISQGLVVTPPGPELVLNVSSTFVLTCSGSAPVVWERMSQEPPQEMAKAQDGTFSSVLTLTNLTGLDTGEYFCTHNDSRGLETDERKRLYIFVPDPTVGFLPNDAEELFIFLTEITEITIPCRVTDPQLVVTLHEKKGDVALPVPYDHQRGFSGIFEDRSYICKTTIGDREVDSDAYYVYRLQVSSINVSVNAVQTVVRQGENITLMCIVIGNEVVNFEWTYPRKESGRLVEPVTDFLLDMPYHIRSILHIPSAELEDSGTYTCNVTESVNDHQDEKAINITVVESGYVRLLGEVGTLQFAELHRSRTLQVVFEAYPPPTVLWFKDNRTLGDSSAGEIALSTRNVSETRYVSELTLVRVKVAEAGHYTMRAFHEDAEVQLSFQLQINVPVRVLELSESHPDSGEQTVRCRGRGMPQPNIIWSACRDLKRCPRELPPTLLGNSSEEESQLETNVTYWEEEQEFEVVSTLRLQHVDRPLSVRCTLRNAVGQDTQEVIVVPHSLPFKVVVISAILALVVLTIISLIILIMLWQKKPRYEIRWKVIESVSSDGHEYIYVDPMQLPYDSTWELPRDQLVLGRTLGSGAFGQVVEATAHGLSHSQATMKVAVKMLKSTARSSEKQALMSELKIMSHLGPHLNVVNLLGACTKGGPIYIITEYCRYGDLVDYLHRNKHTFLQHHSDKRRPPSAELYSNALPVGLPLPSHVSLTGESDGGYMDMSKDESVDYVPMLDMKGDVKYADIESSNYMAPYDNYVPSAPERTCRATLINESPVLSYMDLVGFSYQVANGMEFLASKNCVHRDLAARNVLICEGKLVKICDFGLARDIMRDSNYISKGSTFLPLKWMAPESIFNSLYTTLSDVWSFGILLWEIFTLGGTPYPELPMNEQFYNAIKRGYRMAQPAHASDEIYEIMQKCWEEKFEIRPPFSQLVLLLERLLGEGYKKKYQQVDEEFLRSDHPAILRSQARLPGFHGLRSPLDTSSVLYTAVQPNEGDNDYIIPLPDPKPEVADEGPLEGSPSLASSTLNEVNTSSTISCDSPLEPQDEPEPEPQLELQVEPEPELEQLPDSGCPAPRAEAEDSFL

[10] = molecular target: T2, Calcium/calmodulin-dependent protein kinase type IV (Homo sapiens) (UniProt Q16566); assay: Inhibition of CaMK4 at 0.1 uM; values are per cent of control
T2 sequence (whole entry): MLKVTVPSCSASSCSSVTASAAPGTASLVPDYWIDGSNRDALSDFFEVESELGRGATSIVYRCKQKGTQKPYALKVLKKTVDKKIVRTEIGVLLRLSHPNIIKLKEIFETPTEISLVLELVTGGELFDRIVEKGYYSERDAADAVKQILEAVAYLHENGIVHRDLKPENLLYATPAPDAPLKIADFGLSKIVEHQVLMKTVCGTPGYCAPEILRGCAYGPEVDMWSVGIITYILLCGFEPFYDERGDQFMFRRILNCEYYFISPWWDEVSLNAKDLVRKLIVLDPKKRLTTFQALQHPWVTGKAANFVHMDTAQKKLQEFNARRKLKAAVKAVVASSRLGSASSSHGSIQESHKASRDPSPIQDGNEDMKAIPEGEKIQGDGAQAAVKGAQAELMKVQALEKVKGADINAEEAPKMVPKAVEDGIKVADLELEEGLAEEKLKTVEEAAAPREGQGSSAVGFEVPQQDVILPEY

[11] = molecular target: T3, Protein kinase C iota type (Homo sapiens) (UniProt P41743); assay: Inhibition of PKCiota at 1 uM; values are per cent of control
T3 sequence (whole entry): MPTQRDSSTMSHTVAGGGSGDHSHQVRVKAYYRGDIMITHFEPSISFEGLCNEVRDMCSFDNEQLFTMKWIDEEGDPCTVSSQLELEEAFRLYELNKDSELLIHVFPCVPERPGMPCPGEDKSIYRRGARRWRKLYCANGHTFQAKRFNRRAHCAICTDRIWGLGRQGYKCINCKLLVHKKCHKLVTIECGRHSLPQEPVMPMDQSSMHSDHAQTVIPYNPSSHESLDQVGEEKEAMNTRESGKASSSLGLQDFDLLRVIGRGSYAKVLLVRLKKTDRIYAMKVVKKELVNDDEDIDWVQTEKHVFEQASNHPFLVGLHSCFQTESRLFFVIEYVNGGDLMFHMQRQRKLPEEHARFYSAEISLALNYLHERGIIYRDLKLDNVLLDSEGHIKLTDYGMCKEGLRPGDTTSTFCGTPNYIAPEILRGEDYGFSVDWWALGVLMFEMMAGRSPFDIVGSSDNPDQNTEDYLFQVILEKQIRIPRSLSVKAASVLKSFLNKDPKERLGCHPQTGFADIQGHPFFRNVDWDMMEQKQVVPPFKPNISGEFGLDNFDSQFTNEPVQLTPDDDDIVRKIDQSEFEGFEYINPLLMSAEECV

[12] = Inhibition of PKA at 0.1 uM; values are per cent of control
[13] = molecular target: Tyrosine-protein kinase Fyn (Homo sapiens) (UniProt P06241); assay: Inhibition of Fyn at 1 uM
Tyrosine-protein kinase Fyn (Homo sapiens), sequence (P06241 2-537 limits assumed): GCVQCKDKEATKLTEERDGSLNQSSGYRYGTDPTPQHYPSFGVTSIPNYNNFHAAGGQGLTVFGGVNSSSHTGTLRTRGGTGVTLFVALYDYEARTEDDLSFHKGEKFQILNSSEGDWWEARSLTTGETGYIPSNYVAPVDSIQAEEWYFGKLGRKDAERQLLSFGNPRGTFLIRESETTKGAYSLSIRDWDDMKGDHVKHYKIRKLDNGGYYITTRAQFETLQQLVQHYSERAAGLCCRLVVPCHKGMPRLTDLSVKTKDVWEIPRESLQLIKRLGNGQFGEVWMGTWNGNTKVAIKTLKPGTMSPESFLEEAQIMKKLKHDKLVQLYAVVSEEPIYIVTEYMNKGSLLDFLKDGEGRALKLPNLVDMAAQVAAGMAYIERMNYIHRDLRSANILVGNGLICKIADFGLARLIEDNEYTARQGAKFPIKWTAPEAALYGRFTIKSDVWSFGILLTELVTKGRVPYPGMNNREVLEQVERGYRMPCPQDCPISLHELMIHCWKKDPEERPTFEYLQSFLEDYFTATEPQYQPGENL
In short: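 Single-point profiling in a panel of 108 kinases. Each selected inhibitor was tested at two concentrations, 0.1 and 1.0 micromolar. Values are reported as inhibition at each concentration.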

Vascular endothelial growth factor receptor 2 (Homo sapiens), sequence (P35968 whole entry): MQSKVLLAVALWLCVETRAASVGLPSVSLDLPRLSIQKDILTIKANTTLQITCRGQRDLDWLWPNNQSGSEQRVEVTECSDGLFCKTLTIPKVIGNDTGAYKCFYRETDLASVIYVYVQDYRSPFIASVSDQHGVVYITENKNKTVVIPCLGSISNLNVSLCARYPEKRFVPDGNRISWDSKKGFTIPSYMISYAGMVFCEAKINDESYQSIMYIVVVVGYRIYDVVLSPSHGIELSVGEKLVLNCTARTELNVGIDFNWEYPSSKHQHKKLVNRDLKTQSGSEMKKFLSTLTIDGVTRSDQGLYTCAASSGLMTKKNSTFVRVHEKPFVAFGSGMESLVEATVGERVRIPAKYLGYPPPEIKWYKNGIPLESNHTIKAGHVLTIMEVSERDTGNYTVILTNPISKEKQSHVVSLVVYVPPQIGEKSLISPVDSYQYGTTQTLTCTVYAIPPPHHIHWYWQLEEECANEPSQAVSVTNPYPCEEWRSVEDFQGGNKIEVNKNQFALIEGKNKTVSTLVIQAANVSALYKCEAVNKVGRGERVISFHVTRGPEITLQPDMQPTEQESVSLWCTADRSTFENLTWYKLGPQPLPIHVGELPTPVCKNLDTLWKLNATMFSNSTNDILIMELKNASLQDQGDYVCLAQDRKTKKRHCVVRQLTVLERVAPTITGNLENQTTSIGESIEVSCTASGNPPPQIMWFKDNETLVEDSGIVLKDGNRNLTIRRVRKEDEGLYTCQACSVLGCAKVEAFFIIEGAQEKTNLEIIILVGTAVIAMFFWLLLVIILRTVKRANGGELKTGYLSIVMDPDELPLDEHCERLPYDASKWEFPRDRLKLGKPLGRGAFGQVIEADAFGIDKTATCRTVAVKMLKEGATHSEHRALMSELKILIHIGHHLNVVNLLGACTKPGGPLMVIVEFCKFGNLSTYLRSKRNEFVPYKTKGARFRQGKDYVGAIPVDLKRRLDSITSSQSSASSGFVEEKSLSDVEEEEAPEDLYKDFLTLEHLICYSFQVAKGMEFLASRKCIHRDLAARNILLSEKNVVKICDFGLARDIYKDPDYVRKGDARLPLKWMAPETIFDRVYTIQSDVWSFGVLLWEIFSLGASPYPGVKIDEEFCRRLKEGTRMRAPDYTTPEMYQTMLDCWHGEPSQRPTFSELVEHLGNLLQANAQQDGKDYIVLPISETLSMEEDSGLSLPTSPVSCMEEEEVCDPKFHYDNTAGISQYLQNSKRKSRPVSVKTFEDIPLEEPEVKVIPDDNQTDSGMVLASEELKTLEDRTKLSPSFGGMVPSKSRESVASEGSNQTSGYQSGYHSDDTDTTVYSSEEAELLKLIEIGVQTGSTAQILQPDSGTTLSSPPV

Row | residual activity [1] [%] | residual activity [2] [%] | residual activity [3] [%] | inhibition [4] [%] | residual activity [5] [%] | residual activity [6] [%] | residual activity [7] [%] | residual activity [8] [%] | residual activity [9] [%] | residual activity [10] [%] | residual activity [11] [%] | residual activity [12] [%] | inhibition [13] [%] | SMILES
1 | 28 | 16 | -1 | 6 | 27 | 98 | 100 | 2 | 85 | 74 | 76 | 42 | 0 | Cc1ccc2cc(-c3n[nH]c4ccc(NC5CCNC5)cc34)[nH]c2c1 (stereo unspecified)
2 | 45 | 31 | 10 | 28 | 61 | 103 | 106 | 0 | 82 | 109 | 90 | 41 | 4 | Cc1ccc2cc(-c3n[nH]c4ccc(NC5CCN(Cc6ccccc6)CC5)cc34)[nH]c2c1
